# High-throughput results (PubChem BioAssay)
# Compounds with a hit are over-represented: about 1.4% of the library has one in this group of screens.
# PKA-R1A activ: activators of PKA-R1A complex; P00514+P68181; PKA-R1A dissociation, Cy5-IP20 fluorescence polarization; scaled: DMSO 0%, 113 µM cGMP 100%; hit rate 0.083% among 340,000; activation, % at 11.4 µM;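 active = percent activation above the mean of all tested compounds plus 3 SD, cut at about 19% in these data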;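 also: higher means more PKAc released from R1A so a rise in polarization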
# SR-BI DiI-HDL act: SR-BI HDL lipid transfer activation; CHO ldlA[mSR-BI] cells, DiI-HDL uptake fluorescence, 3 h; 100 = double the neutral-control signal; hit rate 0.096% among 320,000; activation, % at 12.5 µM;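 active = mean replicate activation of at least 60% and every replicate at or above 60%; inconclusive = mean or all-replicate condition met, but not both; inactive = mean below 60% and not all replicates reaching 60%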;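 also: 0% = median plate neutral-control signal and 100% = twice that signal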
#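 Material – SR-BI-overexpressing, LDLR-lacking CHO cells · Medium – BSA-supplemented, HEPES-buffered Ham's F12, pH 7.4 · Doses – single concentration · Times – compound with DiI-HDL co-incubation, 3 h at 37 °C · Measured by – bottom-read fluorescence, 550/595 nm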
# SR-BI HDL uptake: mouse SR-BI HDL lipid transfer inhibition; inhibition, % at 12.5 µM; Q61009; hit rate 0.96% among 320,000; ldlA[mSR-BI] CHO cells, DiI-HDL uptake fluorescence, 3 h;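 active = mean replicate inhibition of at least 70% and a set share of replicates each scoring 70 or more; inconclusive = meets just one of the two criteria; inactive = fails both criteria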;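 also: 0% = median of neutral control wells and 100% = median of positive control wells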
# PKA-R2B act: activates the human PKA-R2B holoenzyme complex. P22694+P31323. PKA-R2B holoenzyme dissociation, Cy5-IP20 fluorescence polarization; R2B truncated from residue 108, S112A mutant; 0% DMSO only, 100% 113 µM cGMP. activation, % at 11.4 µM. hit rate 0.079% among 340,000. AID 504700;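 active = activation above a cutoff set at the mean over all compounds plus 3 SD, cut at about 18% in these data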;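 also: higher means more holoenzyme dissociation and a rise in polarization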
# Target sequence (P31323 whole entry, looked up, other chains not shown, the tested form may be a part): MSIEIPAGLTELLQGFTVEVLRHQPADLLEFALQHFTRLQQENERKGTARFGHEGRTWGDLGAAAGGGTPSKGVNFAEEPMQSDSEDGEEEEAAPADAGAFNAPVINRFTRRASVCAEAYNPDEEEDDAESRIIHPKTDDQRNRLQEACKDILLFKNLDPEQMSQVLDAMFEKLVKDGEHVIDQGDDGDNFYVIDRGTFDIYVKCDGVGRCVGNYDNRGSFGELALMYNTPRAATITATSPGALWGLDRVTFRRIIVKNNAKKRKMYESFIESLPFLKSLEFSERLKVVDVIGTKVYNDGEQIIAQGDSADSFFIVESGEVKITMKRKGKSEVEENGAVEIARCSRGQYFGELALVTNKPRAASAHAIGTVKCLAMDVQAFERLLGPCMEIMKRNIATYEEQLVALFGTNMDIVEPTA
# Vif inh: inhibitors of HIV Vif; HEK293T cells, Vif self-association by quenched fluorescence, imaging, 24 h; inhibition, % at 7.49 µM; hit rate 0.35% among 340,000; in the data active = inhibition above about 50%, passing the limit was not always enough; inconclusive = no clear call, values can overlap the other calls; inactive = below about 31%
# * marks the source's active call; other numbers are inactive results; ? = inconclusive; . = no result given.
SMILES,PKA-R1A activ,SR-BI DiI-HDL act,SR-BI HDL uptake,PKA-R2B act,Vif inh
CCOc1ccc(C(=O)Nc2nc3ccccc3[nH]2)cc1OCC,4,-81,81*,8,-9
CC1(C)CC[C@]2(C(=O)O[C@@H]3OC(CO)[C@@H](O)[C@H](O)[C@H]3O)CC[C@]3(C)C(=CCC4[C@@]5(C)CC[C@H](O[C@@H]6OC(C(=O)O)[C@@H](O)[C@H](O)[C@H]6O)C(C)(C)C5CC[C@]43C)[C@@H]2C1 (some centres undefined),11,15,-15,3,20
COc1ccc(CCNC(=O)CCCn2c(=O)c3cccn3c3cccnc32)c(OC)c1,-15,-71,71*,4,17
CSc1nc(Cc2ccccc2)cc(=O)[nH]1,-1,11,-11,0,8
CCN(CC)C(=O)COc1ccc(-c2nnc(N3CCCCC3)c3ccccc23)cc1,6,-18,18,-3,-3
C=CCNC(=S)N/N=C/c1ccc(-c2ccc(Cl)cc2Cl)o1,-1,-71,71*,2,0
O=C/C=C/c1c(-c2ccccc2)cc2oc3ccccc3cc1-2,1,-100,100*,7,-4
COC(=O)CSc1nc(C2CC2)cc(C(F)(F)F)c1C#N,-7,10,-10,-3,79*
Cc1ccc(-c2cc(C(=O)N/N=C/c3c[nH]c4ccccc34)n[nH]2)o1,-17,-16,16,-16,-2
COc1ccc2[nH]c(C(=O)N/N=C/c3ccc(O)cc3O)cc2c1,-5,-99,99*,0,-18
CCCN(CCC)Cc1cc(=O)oc2cc(C)cc(C)c12,.,.,.,.,-2
O/N=C/c1ccc2ccccc2n1,-8,82*,-82,8,-18
O=c1cc(N2CCOCC2)[nH]c(=O)n1Cc1ccc(F)cc1,-3,231*,-231,0,.
COc1ccc(-c2c(-c3cc(OC)cc(OC)c3)n(C)c3ccc(-c4ccc5c(c4)OCCO5)cc23)cc1,-7,5,-2,-8,0
COc1ccc(NS(=O)(=O)c2cccc(C(=O)NNC(=O)c3ccccc3O)c2)cc1,-6,-72,72*,-5,-17
CCN(CC)C(=O)COc1ccc(-c2nnc(Nc3ccc(OC)c(C(=O)NC)c3)c3ccccc23)cc1,-9,-87,87*,0,-5
Cc1nnc2ccc(-c3cccc(NS(=O)(=O)c4cc(F)ccc4F)c3)nn12,-1,-23,23,-9,71*
CCN(CC)S(=O)(=O)c1cc(NC(=O)CSc2nc3c(cc2C#N)C(=O)CC(C)(C)C3)ccc1C,2,-72,72*,-18,-18
CC1CCN(Cc2nnnn2-c2cccc([N+](=O)[O-])c2)CC1,5,5,-5,-2,1
Cc1ccc(OC2CCN(C(=O)[C@H]3O[C@@H](n4ccc(=O)[nH]c4=O)[C@H](O)[C@@H]3O)CC2)cc1,.,.,.,.,0
CN(Cc1ccc(F)cc1)S(=O)(=O)c1ccc2[nH]c(=O)[nH]c2c1,-2,.,.,-6,0
COc1cc(/C=C/C(=O)OCC(=O)c2c(N)n(C)c(=O)n(C)c2=O)ccc1OCC#N,-4,-71,71*,5,-1
Cc1ccc(CNS(=O)(=O)c2c(C(=O)N3CCCCCC3)c(C)n(C)c2C)cc1,14,7,-7,-11,6
O=C(NCc1ccc(OC(F)(F)F)cc1)c1cccc2c1C(=O)c1ccc(N3CCC(Cc4ccccc4)CC3)cc1S2(=O)=O,-8,-37,37,7,.
Cc1cc2ccccn2c1C(=O)c1cc([N+](=O)[O-])cc([N+](=O)[O-])c1,5,-83,82*,3,1
SMILES,PKA-R1A activ,SR-BI DiI-HDL act,SR-BI HDL uptake,PKA-R2B act,Vif inh
COc1cc(OC)cc(-c2c(-c3cccs3)c3cc(-c4ccc5[nH]ccc5c4)ccc3n2C)c1,-9,-80,80*,3,2
O=C(NC(=S)Nc1ccccc1N1CCOCC1)c1cccc([N+](=O)[O-])c1,10,-56,56,-11,-7
CCOC(=O)c1cc(C)n(CCc2ccccc2)c1C,-1,-80,80*,-2,1
CCCCCC(=O)Nc1nc(C)c(-c2csc(Nc3ccccc3OC)n2)s1,3,-33,33,-12,-10
COc1ccc(-c2csc(Nc3ncccc3C)n2)cc1OC,-12,-72,72*,-10,-14
CCOC(=O)/C=c1/s/c(=C\c2c(OC)ccc3ccccc23)c(=O)n1CC(=O)NCC1CCCO1 (centres undefined),10,?,-286,-5,22
Cc1ccc(S(=O)(=O)N2CCN(C(=O)N(c3ccccc3)c3ccccc3)CC2)cc1,-9,3,-3,-6,-8
COc1cccc(/C=N/Nc2nc(Nc3ccc([N+](=O)[O-])cc3)nc(N3CCCC3)n2)c1O,.,-87,87*,.,-7
C=CCNC(=O)c1cccc(C(F)(F)F)c1,-2,7,-7,0,-3
NS(=O)(=O)c1ccc(NC(=O)c2ccc(Cl)c(S(=O)(=O)NCc3ccco3)c2)cc1,-4,-37,37,-5,11
O=C(NNC(=O)c1ccccc1O)c1ccc(-c2ccc([N+](=O)[O-])cc2)o1,-2,-121,121*,-26,-2
COc1ccc(-c2csc3nc(-c4ccccc4OC)oc(=O)c23)cc1,-12,-45,45,-3,1
Cc1ccc(-c2cc(C(=O)N/N=C/c3ccccc3O)n[nH]2)o1,-2,-83,83*,-5,-6
CC(C)C1Oc2ccccc2N(CC(=O)NC2CCCCC2)C1=O (centres undefined),-6,21,-21,0,37
Cc1c([N+](=O)[O-])cc(S(=O)(=O)Nc2ccncc2)cc1[N+](=O)[O-],-8,3,-3,-8,66*
CC(=O)Nc1ccc(S(=O)(=O)N2c3ccccc3C(C)=CC2(C)C)cc1,-6,8,-8,-10,81*
O=C1NC(NS(=O)(=O)c2ccccc2)(C(F)(F)F)C(=O)N1CCc1ccccc1 (centres undefined),-4,32,-32,2,2
CC1(C(=O)O)CCN1C(=O)c1cccc(OC(F)(F)F)c1 (centres undefined),.,.,.,.,8
CCCCN(CC)CCNC(=O)c1cc2c(=O)[nH]c3ccccc3c2s1,-3,-88,88*,9,5
O=C(c1ccncc1)N1N=C(c2ccc(Cl)cc2)CC1c1ccccc1O (centres undefined),-1,-82,82*,4,-3
Cc1cc(C(=O)NC(C)CCC(C)C)c2ccccc2n1 (centres undefined),1,24,-24,5,8
COc1ccc2c(c1)c(=O)oc1cc(OCC(=O)NCC3CCC(C(=O)O)CC3)ccc12 (centres undefined),5,5,-5,3,55*
COc1cccc(/C=N/NC(=O)c2cc3c(OC)ccc(OC)c3[nH]2)c1O,-2,-144,144*,-7,12
COC(=O)c1ccccc1NC(=O)Cn1cnc2cc(C)c(C)cc21,-9,3,-3,7,71*
